Active and inactive are the calls of the source. The calls are words filed in the database; no cut-off is given here.
Columns and labels:
A549 [1] = assay: Cytotoxicity against human A549 cells assessed as cell growth inhibition after 72 hrs by MTS assay; type: functional, cell-based; conditions: A549, 72 h
Method in brief: (§1)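 Cells grown to confluence, seeded at 2000 cells/well and left overnight to attach. Compound added across a concentration range in DMSO (1% final), then 72 h at 37 °C, 5% CO2. Growth read by MTS/PMS relative to 1% DMSO wells (100% growth). IC50 taken from two separate experiments, each in triplicate.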

MCF7 [2] = assay: Cytotoxicity against human MCF7 cells assessed as cell growth inhibition after 72 hrs by MTS assay; type: functional, cell-based; conditions: MCF7, 72 h; method in brief: as §1
MRC5 = assay: Cytotoxicity against human MRC5 cells assessed as cell growth inhibition after 72 hrs by MTS assay; type: cell-based; conditions: MRC5, 72 h; method in brief: as §1
[3] = target: T1, Heat shock protein HSP90 (Homo sapiens) (UniProt P07900+P08238); assay: Inhibition of Hsp90 in human MCF7 cells assessed as effect on EGFR protein degradation at 0.5 to 5 times IC50 value after 12 hrs by western blot analysis; type: cell-based
Method in brief: (§2)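 MPER lysates. 15 µg protein per lane, reducing 10% SDS-PAGE, PVDF transfer, immunoblot for EGFR, Her2, C-Raf and Hsp90, chemiluminescent detection.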

[4] = target: T1, Heat shock protein HSP90 (Homo sapiens); assay: Inhibition of Hsp90 in human MCF7 cells assessed as effect on Her2 protein degradation at 0.5 to 5 times IC50 value after 12 hrs by western blot analysis; type: cell-based; method in brief: as §2
[5] = target: T1, Heat shock protein HSP90 (Homo sapiens); assay: Inhibition of Hsp90 in human MCF7 cells assessed as effect on c-Raf protein degradation at 0.5 to 5 times IC50 value after 12 hrs by western blot analysis; type: cell-based; method in brief: as §2
[6] = target: T1, Heat shock protein HSP90 (Homo sapiens); assay: Inhibition of Hsp90 in human A549 cells assessed as effect on EGFR protein degradation at 0.5 to 5 times IC50 value after 12 hrs by western blot analysis; type: cell-based; method in brief: as §2
[7] = target: T1, Heat shock protein HSP90 (Homo sapiens); assay: Inhibition of Hsp90 in human A549 cells assessed as effect on Her2 protein degradation at 0.5 to 5 times IC50 value after 12 hrs by western blot analysis; type: cell-based; method in brief: as §2
[8] = target: T1, Heat shock protein HSP90 (Homo sapiens); assay: Inhibition of Hsp90 in human A549 cells assessed as effect on c-Raf protein degradation at 0.5 to 5 times IC50 value after 12 hrs by western blot analysis; type: cell-based; method in brief: as §2
[9] = target: T1, Heat shock protein HSP90 (Homo sapiens); assay: Inhibition of Hsp90 in human PC3MM2 cells upto 100 uM by luciferase refolding assay; type: cell-based
Method in brief: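 Luciferase-expressing PC3-MM2 cells heat-denatured at 50 °C for 8–12 min until luminescence fell to 1% of initial. 60,000 cells/100 µL added to compound (0–100 µM, 1% DMSO final) and left 1 h to recover. Luciferin/ATP/CoA reagent then added and luminescence read at once. Refolding expressed relative to 1% DMSO wells; triplicate points fitted to dose-response curves.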

[10] = target: T2, B-raf/RAF proto-oncogene serine/threonine-protein kinase (Homo sapiens) (UniProt P04049+P15056); assay: Inhibition of B-Raf/C-Raf in human A549 cells assessed as decrease in phosphorylated MEK levels at five times IC50 value by Western blot analysis; type: cell-based; conditions: TDE = time-dependent effect
[11] = target: T2, B-raf/RAF proto-oncogene serine/threonine-protein kinase (Homo sapiens); assay: Inhibition of B-Raf/C-Raf in human A549 cells assessed as decrease in phosphorylated ERK levels at five times IC50 value by Western blot analysis; type: cell-based; conditions: TDE = time-dependent effect
[12] = target: T1, Heat shock protein HSP90 (Homo sapiens); assay: Inhibition of Hsp90 in human A549 cells assessed as effect on EGFR levels at five times IC50 value after 2 to 12 hrs by Western blot analysis; type: cell-based
Method in brief: (§3)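 Lysed in MPER with protease/phosphatase inhibitors, clarified at 14,000g. 15 µg protein per lane run on reducing 10% gels, transferred to PVDF, immunoblotted, detected by HRP chemiluminescence.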

[13] = target: T1, Heat shock protein HSP90 (Homo sapiens); assay: Inhibition of Hsp90 in human A549 cells assessed as decrease in C-Raf levels at five times IC50 value after 2 to 12 hrs by Western blot analysis; type: cell-based; method in brief: as §3
[14] = target: T2, B-raf/RAF proto-oncogene serine/threonine-protein kinase (Homo sapiens); assay: Inhibition of B-Raf/C-Raf in human A549 cells assessed as decrease in phosphorylated MEK levels after 12 hrs by Western blot analysis; type: cell-based
[15] = target: T2, B-raf/RAF proto-oncogene serine/threonine-protein kinase (Homo sapiens); assay: Inhibition of B-Raf/C-Raf in human A549 cells assessed as decrease in phosphorylated ERK levels after 12 hrs by Western blot analysis; type: cell-based
A549 [16] = assay: Inhibition of PI3K activity in human A549 cells assessed as effect on phosphorylated Akt level at five times IC50 value after 2 to 12 hrs by Western blot analysis; type: cell-based; method in brief: as §3
A549 [17] = assay: Effect of total Akt levels in human A549 cells at five times IC50 value after 2 to 12 hrs by Western blot analysis; type: ADME, cell-based; method in brief: as §3
[18] = target: T2, B-raf/RAF proto-oncogene serine/threonine-protein kinase (Homo sapiens); assay: Inhibition of B-Raf/C-Raf heterodimerization in human A549 cells at five times IC50 value after 24 hrs by SDS-PAGE/Western blot analysis; type: cell-based
Method in brief: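 Lysed in 0.1% NP40, 50 mM Tris pH 7.5, 150 mM NaCl with inhibitors. 500 µg protein incubated with B-Raf antibody overnight at 4 °C, captured on Protein G beads for 3 h at 4 °C, washed, eluted, then SDS-PAGE and immunoblot for c-Raf.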

A549 [19] = assay: Effect on total Erk level in human A549 cells at five times IC50 value after 2 to 12 hrs by western blot analysis; type: ADME, cell-based; method in brief: as §3
A549 [20] = assay: Effect on total Mek level in human A549 cells at five times IC50 value after 2 to 12 hrs by western blot analysis; type: ADME, cell-based; method in brief: as §3
A549 [21] = assay: Effect on B-Raf level in human A549 cells at five times IC50 value after 12 to 24 hrs by Western blot analysis; type: ADME, cell-based
Method in brief: (§4)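 MPER lysates with protease/phosphatase inhibitors. 15 µg protein per lane on reducing 10% SDS gels, transferred to PVDF, immunoblotted, HRP chemiluminescent detection.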

[22] = target: T2, B-raf/RAF proto-oncogene serine/threonine-protein kinase (Homo sapiens); assay: Inhibition of B-Raf/C-Raf in human A549 cells assessed as decrease in phosphorylated MEK levels at five times IC50 value after 12 hrs by Western blot analysis; type: cell-based
[23] = target: T2, B-raf/RAF proto-oncogene serine/threonine-protein kinase (Homo sapiens); assay: Inhibition of B-Raf/C-Raf in human A549 cells assessed as decrease in phosphorylated ERK levels at five times IC50 value after 12 hrs by Western blot analysis; type: cell-based
[24] = target: T2, B-raf/RAF proto-oncogene serine/threonine-protein kinase (Homo sapiens); assay: Inhibition of B-Raf/C-Raf in human A549 cells assessed as effect on phosphorylated MEK levels at five times IC50 value after 24 hrs by Western blot analysis; type: cell-based; method in brief: as §4
[25] = target: T2, B-raf/RAF proto-oncogene serine/threonine-protein kinase (Homo sapiens); assay: Inhibition of B-Raf/C-Raf in human A549 cells assessed as effect on phosphorylated ERK levels at five times IC50 value after 24 hrs by Western blot analysis; type: cell-based; method in brief: as §4
[26] = target: T1, Heat shock protein HSP90 (Homo sapiens); assay: Inhibition of Hsp90 in human A549 cells assessed as decrease in Her2 levels at five times IC50 value after 24 hrs by Western blot analysis; type: cell-based; method in brief: as §4
[27] = target: T1, Heat shock protein HSP90 (Homo sapiens); assay: Inhibition of Hsp90 in human A549 cells assessed as decrease in EGFR levels at five times IC50 value after 24 hrs by Western blot analysis; type: cell-based; method in brief: as §4
[28] = target: T1, Heat shock protein HSP90 (Homo sapiens); assay: Inhibition of Hsp90 in human A549 cells assessed as decrease in c-Raf levels at five times IC50 value after 24 hrs by Western blot analysis; type: cell-based; method in brief: as §4
[29] = Cytotoxicity against human SKBR3 cells by MTS assay; conditions: SK-BR-3
[30] = target: T1, Heat shock protein HSP90 (Homo sapiens); assay: Inhibition of Hsp90 in human MCF7 cells assessed as decrease in EGFR levels at five times IC50 value after 12 hrs by Western blot analysis; type: cell-based; method in brief: as §2
[31] = target: T1, Heat shock protein HSP90 (Homo sapiens); assay: Inhibition of Hsp90 in human MCF7 cells assessed as decrease in Her2 levels at five times IC50 value after 12 hrs by Western blot analysis; type: cell-based; method in brief: as §2
[32] = target: T1, Heat shock protein HSP90 (Homo sapiens); assay: Inhibition of Hsp90 in human MCF7 cells assessed as decrease in C-Raf levels at five times IC50 value after 12 hrs by Western blot analysis; type: cell-based; method in brief: as §2
[33] = target: T1, Heat shock protein HSP90 (Homo sapiens); assay: Inhibition of Hsp90 in human A549 cells assessed as decrease in EGFR levels at five times IC50 value after 12 hrs by Western blot analysis; type: cell-based
[34] = target: T1, Heat shock protein HSP90 (Homo sapiens); assay: Inhibition of Hsp90 in human A549 cells assessed as decrease in Her2 levels at five times IC50 value after 12 hrs by Western blot analysis; type: cell-based
[35] = target: T1, Heat shock protein HSP90 (Homo sapiens); assay: Inhibition of Hsp90 in human A549 cells assessed as decrease in C-Raf levels at five times IC50 value after 12 hrs by Western blot analysis; type: cell-based
MCF7 [36] = assay: Effect on Hsp90 expression in human MCF7 cells at 0.5 to 5 times IC50 value after 12 hrs by western blot analysis; type: ADME, cell-based; conditions: mcf7, 12 h; method in brief: as §2

T2 sequence (P04049 whole entry, looked up): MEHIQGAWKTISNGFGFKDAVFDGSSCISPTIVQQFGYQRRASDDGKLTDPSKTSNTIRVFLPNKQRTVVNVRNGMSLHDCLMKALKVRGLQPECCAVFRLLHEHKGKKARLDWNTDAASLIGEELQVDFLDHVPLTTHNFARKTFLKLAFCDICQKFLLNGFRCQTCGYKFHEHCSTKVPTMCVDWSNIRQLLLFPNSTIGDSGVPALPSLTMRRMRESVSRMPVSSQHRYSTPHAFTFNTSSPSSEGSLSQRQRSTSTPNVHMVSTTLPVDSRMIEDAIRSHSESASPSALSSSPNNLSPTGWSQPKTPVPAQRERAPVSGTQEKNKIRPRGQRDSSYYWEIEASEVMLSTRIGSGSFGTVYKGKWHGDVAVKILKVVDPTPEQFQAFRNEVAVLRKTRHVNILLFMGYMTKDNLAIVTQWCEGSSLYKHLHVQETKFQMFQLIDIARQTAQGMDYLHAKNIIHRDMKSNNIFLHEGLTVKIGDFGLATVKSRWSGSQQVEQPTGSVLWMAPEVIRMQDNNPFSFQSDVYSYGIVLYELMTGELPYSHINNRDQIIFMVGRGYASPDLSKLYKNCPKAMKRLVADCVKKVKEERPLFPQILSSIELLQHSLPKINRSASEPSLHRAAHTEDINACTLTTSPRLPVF
T2 sequence (P15056 whole entry, looked up): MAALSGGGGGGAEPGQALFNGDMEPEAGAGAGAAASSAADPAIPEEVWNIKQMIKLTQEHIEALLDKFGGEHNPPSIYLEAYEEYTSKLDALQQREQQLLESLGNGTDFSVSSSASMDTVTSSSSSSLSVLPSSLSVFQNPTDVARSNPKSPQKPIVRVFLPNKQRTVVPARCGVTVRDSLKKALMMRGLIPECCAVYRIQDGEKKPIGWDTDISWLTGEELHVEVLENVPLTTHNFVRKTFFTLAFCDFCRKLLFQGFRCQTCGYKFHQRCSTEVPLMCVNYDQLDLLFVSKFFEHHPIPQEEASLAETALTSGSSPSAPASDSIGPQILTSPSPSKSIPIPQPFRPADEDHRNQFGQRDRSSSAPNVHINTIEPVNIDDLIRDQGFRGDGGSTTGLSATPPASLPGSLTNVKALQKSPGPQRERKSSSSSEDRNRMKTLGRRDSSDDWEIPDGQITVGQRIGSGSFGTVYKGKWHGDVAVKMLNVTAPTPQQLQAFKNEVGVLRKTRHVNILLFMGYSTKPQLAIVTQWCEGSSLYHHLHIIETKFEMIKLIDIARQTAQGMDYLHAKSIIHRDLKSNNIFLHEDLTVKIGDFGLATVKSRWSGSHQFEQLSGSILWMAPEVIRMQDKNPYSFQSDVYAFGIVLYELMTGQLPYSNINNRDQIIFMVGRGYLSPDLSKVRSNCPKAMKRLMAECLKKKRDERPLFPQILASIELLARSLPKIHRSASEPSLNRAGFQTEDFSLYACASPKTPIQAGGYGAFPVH

COc1cccc(-c2cc(NC(=O)Nc3cc4ccc(OC5CCN(C)CC5)c(C)c4oc3=O)ccc2OC)c1
IC50 (A549 [1]): 150 nM | IC50 (MCF7 [2]): 170 nM | IC50 (MRC5): 4.3 µM | inhibition [3]: inactive | inhibition [4]: inactive | inhibition [5]: inactive | inhibition [6]: inactive | inhibition [7]: inactive | inhibition [8]: inactive | inhibition [9]: inactive | inhibition [10]: tde | inhibition [11]: tde | inhibition [12]: inactive | inhibition [13]: inactive | inhibition [14]: Dose-dependent effect | inhibition [15]: Dose-dependent effect | Activity (A549 [16]): inactive | Activity (A549 [17]): Non-toxic | inhibition [18]: Active | Activity (A549 [19]): Non-toxic | Activity (A549 [20]): Non-toxic

CCCS(=O)(=O)Nc1ccc(F)c(C(=O)c2c[nH]c3ncc(-c4ccc(Cl)cc4)cc23)c1F [VEMURAFENIB]
Activity (A549 [21]): Non-toxic

COc1cccc(-c2cccc(NC(=O)Nc3cc4ccc(OC5CCN(C)CC5)c(C)c4oc3=O)c2)c1
IC50 (A549 [1]): 280 nM | inhibition [22]: Active | inhibition [23]: Active | inhibition [24]: inactive | inhibition [25]: inactive

Cc1c(OC2CCN(C)CC2)ccc2cc(NC(=O)Nc3cccc(-c4ccccc4)c3)c(=O)oc12
IC50 (A549 [1]): 60 nM | inhibition [26]: Active | inhibition [27]: Active | inhibition [28]: Active

COc1ccc(NC(=O)Nc2cc3ccc(OC4CCN(C)CC4)c(C)c3oc2=O)cc1-c1ccccc1
IC50 (A549 [1]): 410 nM | inhibition [22]: Active | inhibition [23]: Active | inhibition [24]: inactive | inhibition [25]: inactive

CO[C@@H]1[C@@H](OC(N)=O)[C@@H](O)[C@H](Oc2ccc3c(O)c(NC(=O)c4ccc(O)c(CC=C(C)C)c4)c(=O)oc3c2C)OC1(C)C [NOVOBIOCIN]
IC50 [29]: 700 µM

N#Cc1c(Oc2ccc(F)c(NC(=O)Cc3cccc(C(F)(F)F)c3)c2)ccc2nc(NC(=O)C3CC3)sc12
IC50 (A549 [1]): 1700 nM | Activity (A549 [21]): Non-toxic

Cc1c(OC2CCN(C)CC2)ccc2cc(NC(=O)Nc3ccccc3)c(=O)oc12
IC50 (A549 [1]): 240 nM | IC50 (MCF7 [2]): 770 nM | IC50 (MRC5): 3.6 µM | inhibition [30]: Active | inhibition [31]: Active | inhibition [32]: Active | inhibition [33]: Active | inhibition [34]: Active | inhibition [35]: Active | Activity (MCF7 [36]): Non-toxic
